Screening data as filed in PubChem BioAssay.
An excerpt weighted towards active compounds, which were near 2.1% of everything screened.
DNA FID counter-1: compounds displacing fluorescent DNA intercalator, primary screen, artefact control for HCV NS3 helicase inhibitor project, biochemical, FID fluorescence | DNA fluorescent intercalator displacement | inhibition, % at 7.9 µM | 290,000 compounds, 0.17% hits;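 note: 0% = vehicle and 100% = reference compound; higher means more ethidium bromide displaced from hairpin DNA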
IMP-1 inh: IMP-1 metallo-beta-lactamase inhibitors, primary screen, biochemical, epi-absorbance readout, Pseudomonas aeruginosa enzyme; inhibition, % at 5.6 µM; metallo-beta-lactamase IMP-1 (Pseudomonas aeruginosa); 290,000 compounds, 0.45% hits; AID 1556, 2009; purified IMP-1, nitrocefin hydrolysis, epi-absorbance fluorescence;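 active = inhibition above the mean plus 3 SD of all compounds in the same screening run, cut at about 4.5% in these data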;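 note: 0% = IMP-1 with DMSO and 100% = DMSO wells lacking enzyme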
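Test system: recombinant IMP-1 enzyme, purified / Medium: HEPES buffer pH 7.1 with ZnSO4 and Brij 35 / Doses: single dose, 5.6 µM / Times: 25 °C, 15 min preincubation, 25 min reaction / Detection: Epi-absorbance via hydrolysed-nitrocefin quenching of white-plate fluorescence, 480/530 nm, EDTA stop / Evaluation: percent inhibition from optical density relative to buffer-blank wells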
VIM-2 inh: VIM-2 metallo-beta-lactamase inhibitors, primary screen, biochemical, epi-absorbance readout, Pseudomonas aeruginosa enzyme; AID 1527, 2009; inhibition, % at 5.6 µM; purified VIM-2, nitrocefin hydrolysis, epi-absorbance fluorescence; 290,000 compounds, 0.89% hits;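 active = inhibition above the mean of all tested compounds plus 3 SD, cutoff set per screening run, cut at about 7.5% in these data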;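 note: red hydrolysis product quenches plate fluorescence so inhibitors raise well fluorescence; 0% = enzyme with DMSO and 100% = DMSO without enzyme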
HCV NS3 hel inh: inhibitors of HCV NS3 helicase, primary screen, biochemical, Cy5 molecular beacon fluorescence; inhibition, % at 10.9 µM; NS3 helicase DNA unwinding; 290,000 compounds, 0.56% hits; Hepatitis C virus NS3 helicase;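 active = inhibition above the mean of all tested compounds plus 3 SD, set per campaign, cut at about 35% in these data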;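 note: 0% = DMSO wells and 100% = thioflavine S control wells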
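Material: hepatitis C virus NS3 helicase domain fragment enzyme; measured by: Cy5 fluorescence, 0 and 60 min reads; control set: DMSO and thioflavine S; incubation: 60 min unwinding reaction at 25 °C after ATP addition; read-out basis: % inhibition from 60/0 min fluorescence ratio, DMSO 0%, thioflavine S 100%; repeats: singlicate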
SUMO HTRF inh: inhibitors of in vitro SUMOylation cascade, primary screen, biochemical, HTRF, uHTS; AID 2006, 2009; HTRF SUMOylation assay, SAE1/SAE2 + UBC9; inhibition, % at 35 µM; 290,000 compounds, 0.36% hits; SUMO-conjugating enzyme UBC9 (Homo sapiens), P63279; in the data active = inhibition above about 50%, passing the limit was not always enough; inconclusive = no clear call, values can overlap the other calls
Target sequence (P63279 whole entry, looked up): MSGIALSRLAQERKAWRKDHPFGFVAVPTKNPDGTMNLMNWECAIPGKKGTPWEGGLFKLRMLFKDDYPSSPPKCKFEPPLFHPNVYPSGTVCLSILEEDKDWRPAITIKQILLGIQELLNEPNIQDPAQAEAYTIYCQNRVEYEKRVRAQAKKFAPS
NS3 helicase cf: HCV NS3 helicase inhibitors, retest, confirmation, biochemical, Cy5 molecular beacon fluorescence, triplicate. shares compounds with HCV NS3 hel inh. NS3 helicase DNA unwinding. inhibition, % at 10.9 µM. 1,600 compounds, 31% hits;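 active = inhibition above the mean of all tested compounds plus 3 SD, cutoff set per campaign, cut at about 36% in these data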
DNA FID counter-2: compounds displacing fluorescent DNA intercalator, artefact control for HCV NS3 helicase inhibitor project, biochemical, FID fluorescence, triplicate; shares compounds with HCV NS3 hel inh; DNA fluorescent intercalator displacement; inhibition, % at 7.9 µM; 1,600 compounds, 4% hits;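 note: 0% = vehicle and 100% = reference compound; higher means more displacement of ethidium bromide from the DNA hairpin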
DNA FID DR: compounds displacing fluorescent intercalator from DNA, dose response, counter-screen for HCV NS3 helicase inhibitor project, biochemical, fluorescence | shares compounds with HCV NS3 hel inh | fluorescent intercalator displacement from DNA | IC50, µM | 120 tested, under 10 active; call rule not given here
Active calls of the source: *; ? = inconclusive; nt = no result shown. Cut-off read from the data, not from the text of the source, unless noted: active = inhibition above about 37%; inactive = the rest.

SMILES	DNA FID counter-1	IMP-1 inh	VIM-2 inh	HCV NS3 hel inh	SUMO HTRF inh	NS3 helicase cf	DNA FID counter-2	others
OCCC1CN(CC2CC2)CCN1Cc1ccc(F)c(F)c1 (stereo not given)	0	-1	-1	1	5	nt	nt
COc1ccc(OC)c(/C=C/c2ccc3cccc(O)c3n2)c1	-31	-5	-6	60*	16	-11	-1
Cn1ncc(Br)c1C(=O)N1CCCCCC1	-8	-3	-2	5	4	nt	nt
Cc1c(C(=O)OCC(C)C)[nH]c2c1C(=O)CC(c1ccco1)C2 (stereo not given)	-14	0	0	37*	29	-11	-10
C/C(=N\NC(=O)c1cc(O)ccc1O)c1cccc(NC(=O)c2ccc(Cl)cc2)c1	-8	-3	-6	40*	52	-17	11
CCOC(=O)C1=C(c2ccccc2)N=c2s/c(=C\c3cc(OC)c(OC)c(OC)c3)c(=O)n2C1c1cccs1 (stereo not given)	-5	-2	-3	15	-22	nt	nt
C=CCn1c(=O)c2c(nc(-n3nc(C)cc3C)n2C)n(C)c1=O	-10	1	0	6	1	nt	nt
CCOC(=O)/C(C(C)=O)=C1\OC(=O)c2ccccc21	-8	-3	-3	44*	22	-7	7
CCOC(=O)c1ccc(N2C=C(C(=O)OC)C(c3ccc(OC)c(O)c3)C(C(=O)OC)=C2)cc1	-28	-1	-4	-12	-11	nt	nt
N#Cc1ccc(COC(=O)CC(NC(N)=O)c2ccc(Cl)cc2)cc1 (stereo not given)	-13	-2	-2	-6	4	nt	nt
Cc1cc(N2CCN(C)CC2)nc2ccc(NC(=O)CCC(=O)NCCc3ccc(Cl)cc3)cc12	-3	-3	-3	-15	1	nt	nt
CN(C(=O)CN1C(=O)C2C3CC(C(Br)C3Br)C2C1=O)C1CCCCC1 (stereo not given)	-22	-2	-2	-2	-7	nt	nt
CNC(C)C#Cc1c(-c2cc(OC)c(OC)c(OC)c2)noc1C (stereo not given)	-5	-3	3	4	13	nt	nt
Cc1cccc(NS(=O)(=O)c2ccc3oc(=O)ccc3c2)c1C	-5	-2	-2	-4	0	nt	nt
CSc1ccc(C(=O)N2CCC(CCC(=O)NC3CC3)CC2)cc1	-24	-2	-1	9	9	nt	nt
Cc1cc(NS(=O)(=O)c2ccc(NC(=O)/C=C/c3c(F)cccc3Cl)cc2)nc(C)n1	-26	-1	-3	36*	15	-22	-6
O=[N+]([O-])c1c(C(Cl)Cl)nn(-c2ccccc2)c1N1CCOCC1	-5	-2	-2	58*	-1	-13	-12
O=C(CSc1ccc(-c2ccco2)nn1)c1cccc([N+](=O)[O-])c1	-11	-2	-3	38*	73*	-9	16
CC(=O)C1=C(O)C(=O)N(c2ccc(Br)cc2)C1c1cccc(F)c1 (stereo not given)	-29	-3	-1	37*	6	31	4
Cc1ccc(Cn2cc(CCC(=O)O)c3ccccc32)cc1	-31	13*	5	49*	3	12	-21
O=C(COC(=O)c1ccc[n+]([O-])c1)Nc1c(Br)cc([N+](=O)[O-])cc1Br	0	-3	-2	-8	10	nt	nt
CC(=O)O[C@H]1CC(C)(C)C(=C=C/C(C)=C/C=C/C(C)=C/C=C/C=C(C)/C=C/C=C(\C)C(=O)C[C@@]23O[C@]2(C)C[C@@H](O)CC3(C)C)[C@](C)(O)C1	nt	nt	nt	nt	16	nt	nt
Cc1ccc(CSC2=Nc3ccccc3C3=NC(CCC(=O)NCc4ccco4)C(=O)N23)cc1 (stereo not given)	-44	-2	0	47*	21	-14	-38
CC(C)C(=O)N1CCC2(CC1)Oc1ccc(Cl)cc1C(=O)C21CC(c2cccnc2)=NO1 (stereo not given)	nt	nt	nt	nt	-6	nt	nt
Cc1ccc(-c2nc(CS(=O)CC(=O)NCCCN3CCN(Cc4ccccc4)CC3)c(C)o2)cc1 (stereo not given)	16	-3	-1	-7	nt	nt	nt
SMILES	DNA FID counter-1	IMP-1 inh	VIM-2 inh	HCV NS3 hel inh	SUMO HTRF inh	NS3 helicase cf	DNA FID counter-2	others
COc1ccc2ccccc2c1C1CC(=O)N2CN(Cc3ccco3)CSC2=C1C#N (stereo not given)	-44	-4	1	47*	9	46*	-35
N#CC1CCN(C(=O)c2ccc3c(Cl)c4c(nc3c2)CCCC4)CC1	-42	-1	1	1	-6	nt	nt
CC(=O)c1ccc(OC(=O)/C=C/c2ccccc2)cc1	-11	-2	-2	39*	5	2	-2
N=C1/C(=C/c2coc3ccccc3c2=O)C(=O)N=C2SC(c3ccco3)=NN12	-13	6.8*	-1	54*	18	50*	50*
NC(=S)N/N=C/c1ccc2cccc(OCc3ccccc3)c2n1	-33	-2	-3	39*	43	-2	-21
COc1ccc(-c2nc3c(c(SCC(=O)Nc4cccc(O)c4)n2)Cc2c(CO)cnc(C)c2O3)cc1	-42	4	1	70*	nt	2	-4
O=C(O)c1ccc(-c2ccc(/C=c3/sc4nc5ccccc5n4c3=O)o2)cc1Cl	-9	-2	5	63*	30	60*	24
Cc1nc2ccc([N+](=O)[O-])cc2c(=O)n1Cc1ccc(Br)cc1	3	0	-1	-9	0	nt	nt
COc1ccc(S(=O)(=O)N(CC(=O)NCc2ccncc2)c2ccc(C)cc2)cc1OC	-17	-3	1	9	-6	nt	nt
CCC(C(=O)O)n1nnc(-c2ccc(-c3ccc(OC)cc3)cc2)n1 (stereo not given)	-23	-1	-1	39*	25	62*	-21	DNA FID DR=>79
Cc1cc2cc(C(c3nnnn3Cc3ccco3)N3CCc4ccccc4C3)c(=O)[nH]c2cc1C (stereo not given)	-16	-1	0	39*	29	64*	-3	DNA FID DR=>79
O=C(c1ccc2nc(-c3ccco3)c(-c3ccco3)nc2c1)N1CCN(c2ncccn2)CC1	-29	1	-2	53*	?	84*	19	DNA FID DR=>79
Cc1cccc(NC(=S)NC(=O)/C=C/c2ccco2)n1	-44	-4	1	77*	8	-14	-9
CC(C)C(NC(=O)c1ccc(C(C)(C)C)cc1)C(=O)N1CCCC1 (stereo not given)	-32	-1	1	-17	2	nt	nt
